Source: PubChem BioAssay
SENP1 inh = blocks the human SENP1 SUMO protease catalytic domain; Q9P0U3; recombinant SENP1 catalytic domain, CyPet-SUMO1-YPet FRET cleavage; inhibition, % at 10 µM; 360,000 tested, 0.21% active; AID 624204;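 active = inhibition at least 30% at 10 µM, raw YFP signal under a set limit, fluorescence ratio 0.5 to 1.5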
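system = hSENP1 catalytic domain, recombinant | reagent = SFCypet-SUMO1-SFYpet substrate at 25 nM | doses = one dose per compound, 10 µM, 0.5% DMSO | incubation = enzyme reaction for 50 min at room temperature, dark | measured by = FRET, CFP and YFP emission | controls = no-enzyme low, enzyme-DMSO high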
FAS TE block = inhibitors of human fatty acid synthase thioesterase domain | recombinant FAS-TE, OMFH fluorogenic substrate, fluorescence endpoint | AID 602261 | 360,000 tested, 0.67% active | inhibition, % at 15 µM;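 active = compounds whose normalised, plate-corrected inhibition of enzyme fluorescence in the single-dose primary screen is 50% or more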
GASC-1 inh = inhibitors of human GASC-1 (JMJD2C) demethylase; GST-JMJD2C(1-420) H3K9me3 demethylation, DELFIA europium; inhibition, % at 2.35 µM; 330,000 tested, 0.069% active; AID 2099;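 active = more than half of a compound's replicate wells show inhibition beyond 50%, single wells judged on their own value; inconclusive = some, but no more than half, of replicates pass 50% inhibition; inactive = no replicate passes 50% inhibition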;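 also: signal counts dimethyl H3K9 product captured on neutravidin plate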
Arrestin-AP2 inh = blocks beta-arrestin peptide binding to AP2 adaptin; FITC-arrestin peptide / GST-AP2 beads, flow cytometry; AP2 beta2 appendage carries R879A mutation; inhibition, % at 10 µM; 340,000 tested, 0.31% active;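 active = inhibition above a set limit, near 3 SD of compounds lacking own fluorescence, cut at about 54% in these data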
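Assay system: GST-AP2 R879A bound to glutathione beads, E. coli-expressed; Medium: PBS with 0.05% Tween 20 and 0.1% BSA; Also added: fluorescein-tagged arrestin peptide at 50 nM final; Timing: 12 min plus 1 h, RT; Measured by: flow cytometry, FL1 (488/535 nm); Evaluation: percent drop in bead-associated FITC signal.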
FAS-TE conf = FAS thioesterase (human) inhibition, confirmation | shares compounds with FAS TE block | recombinant FAS-TE, OMFH fluorogenic substrate, fluorescence | inhibition, % at 15 µM | 2,300 tested, 45% active;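 active = compounds inhibiting the enzyme by at least 50% at 15 µM in any one of the replicates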
Numbers stand for hits; - = inactive; ? = inconclusive; . = not tested or not shown. Rows were chosen to be rich in hits. Some 1.1% of all compounds tested hit in one or more screens of this group.

SMILES | SENP1 inh | FAS TE block | GASC-1 inh | Arrestin-AP2 inh | FAS-TE conf
COc1ccc(-c2c(C#N)sc(C(N)=O)c2-c2ccc(OC)cc2)cc1 | - | 60 | - | - | -
COC(=O)c1ccc(OCC(O)CN2CCc3cc(OC)c(OC)cc3C2c2ccccc2)cc1 (stereo not given) | - | - | - | - | .
Cc1ccn2cc(C(=O)N3CCCC(Nc4ccc(F)cc4)C3)nc2c1 (stereo not given) | - | - | - | - | .
C[C@@]12C(=O)Nc3cc(F)c(F)cc3C(=O)N1[C@H]1c3cc(Cl)ccc3OC[C@@H]1[C@@H]2c1ccccc1 | - | 74.3 | - | - | -
CC[C@@]12C(=O)N(c3ccc(C)cc3)C(=O)N1[C@H](c1ccc(Br)cc1)[C@@H]1C(=O)N(C(C)(C)C)C(=O)[C@@H]12 | - | - | - | - | .
CCCCN(CC(=O)NCc1ccc(Cl)cc1)S(=O)(=O)c1ccc2c(c1)OCCO2 | - | - | - | - | .
COc1ccc(C)cc1Nc1n[n+](-c2ccccc2)c(-c2ccc(OC)c(OC)c2OC)s1 | - | - | - | - | .
Cc1ccc(NC(=O)NNC(=O)Cn2nc(-c3ccccc3)c(-c3ccccc3)c(C#N)c2=O)cc1 | - | 68 | - | - | 58
CCC(=O)OCCNc1cc(Sc2nc3ccccc3s2)c2nonc2c1[N+](=O)[O-] | - | 83 | - | - | -
COc1ccc(C2=NOC(COc3ccc([N+](=O)[O-])cc3)C2)cc1 (stereo not given) | - | 53.7 | - | - | -
COC(=O)[C@@]1(Cc2ccc(OC)cc2)[C@H]2c3cc(C(=O)N4CCCC4)n(CCc4ccc(OC)c(Br)c4)c3C[C@H]2CN1C(=O)c1ccccc1 | - | 73 | . | . | -
CCOCCCn1c(=NC(=O)c2cccs2)c(C#N)cc2c(=O)n3cccc(C)c3nc21 | - | 55.0 | - | - | -
CCC(=O)OCCNc1cc(Sc2nc3ccccc3[nH]2)c2nonc2c1[N+](=O)[O-] | - | 80 | - | - | 83
O=S(=O)(c1ccc(Cl)cc1)N1CCN=C1SCc1cccc(Cl)c1 | - | 51 | - | - | -
C/C(=C\c1ccc(C(=O)O)cc1)c1ccc2c(c1)C(C)(C)CCC2(C)C | - | 72.8 | - | - | -
Cc1cc(C)c(C#N)c(N2CCN(Cc3ccc4c(c3)OCO4)CC2)n1 | - | 60.6 | - | - | -
COc1ccc(C(=O)N/N=C(/C)c2cccc(NC(=O)c3ccccc3F)c2)cc1 | - | - | - | - | .
Cn1ncc2c(Nc3ccc(Br)cc3)nc(Nc3ccc(Br)cc3)nc21 | - | 50 | - | - | -
COc1ccc2nc(SCC(=O)NC(C)c3ccccc3)[nH]c2c1 (stereo not given) | - | - | - | - | .
CCn1c(=O)c(C)nn2c3ccccc3nc12 | - | - | - | - | .
Cc1ccc(NC(=O)c2nc(S(=O)(=O)Cc3ccccc3)ncc2Cl)cc1 | - | - | - | - | .
CCc1ccc(-n2c(SCC(=O)N3Cc4ccccc4CC3C(=O)O)nnc2-c2ccncc2)cc1 (stereo not given) | - | - | - | - | .
CC(=O)Nc1cccc(NC(=O)C(=O)c2cn(CC(=O)N3CCCC3)c3ccccc23)c1 | - | - | . | . | .
COc1ccc(C(=O)Nc2ccccc2N2CCCC2)cc1 | - | - | - | - | .
O=C(Nc1ccc(N2CCN(C(=O)c3ccccc3)CC2)cc1)c1cc([N+](=O)[O-])ccc1N1CCOCC1 | - | - | - | - | .
SMILES | SENP1 inh | FAS TE block | GASC-1 inh | Arrestin-AP2 inh | FAS-TE conf
Cc1cc2ccccc2n2c(SCC(=O)NCc3cccs3)nnc12 | - | - | - | - | .
Cc1ccc(SC2=C(Sc3ccc(C)cc3)C(=O)c3ccccc3C2=O)cc1 | - | 70.4 | - | - | -
c1ccc(C2c3c(ccc4ccccc34)Oc3ncn4nc(-c5ccco5)nc4c32)cc1 (stereo not given) | - | 77 | - | - | -
CC(=O)C(=Cc1ccc(C(=O)O)cc1)C(C)=O | - | - | - | - | .
CCn1c(C)c(C)c2cc(C(=O)N3CCCC3)ccc21 | - | - | - | - | .
CC(C)(C)N1C(=O)[C@H]2[C@@H](c3ccc(Br)cc3)N3C(=O)N(c4cccc(Cl)c4)C(=O)[C@@]3(Cc3ccccc3)[C@H]2C1=O | - | 96.4 | - | - | -
CCN(CC)S(=O)(=O)c1cccc(-c2n[nH]c(=S)n2/N=C/c2ccc(OC(F)F)cc2)c1 | - | 52 | - | - | -
CCC(C)n1c(=S)[nH]c2c(sc3ccc([N+](=O)[O-])cc32)c1=O (stereo not given) | - | 54 | - | - | 51
